How the values were obtained:
[1] = organism: Homo sapiens; test: Selectivity index, ratio of Ki for displacement of [3H]CCPA from recombinant human A1 adenosine receptor expressed in CHO cell membranes to Ki for displacement of [3H]PSB-603 from recombinant human A2B adenosine receptor expressed in CHO cell membranes
[2] = organism: Homo sapiens; test: Selectivity index, ratio of Ki for displacement of [3H]MSX-2 from recombinant human A2A adenosine receptor expressed in CHO cell membranes to Ki for displacement of [3H]PSB-603 from recombinant human A2B adenosine receptor expressed in CHO cell membranes
[3] = molecular target: T1, Adenosine receptor A3 (Homo sapiens) (UniProt P0DMS8); test: Displacement of [3H]PSB-11 from recombinant human A3 adenosine receptor expressed in CHO cell membranes at 1 uM measured after 45 mins in presence of adenosine deaminase by liquid scintillation counting method relative to control
T1 sequence (whole entry): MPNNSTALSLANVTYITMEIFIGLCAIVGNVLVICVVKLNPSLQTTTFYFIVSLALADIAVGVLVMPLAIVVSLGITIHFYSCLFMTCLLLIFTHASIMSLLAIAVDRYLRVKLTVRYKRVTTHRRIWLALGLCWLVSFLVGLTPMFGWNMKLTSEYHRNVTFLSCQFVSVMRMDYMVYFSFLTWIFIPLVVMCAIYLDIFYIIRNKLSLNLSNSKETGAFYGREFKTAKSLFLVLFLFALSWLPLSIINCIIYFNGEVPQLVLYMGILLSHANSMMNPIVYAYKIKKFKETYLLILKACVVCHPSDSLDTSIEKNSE
Outline: (§1)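 Single-point competition binding at human AR subtype membranes, each against its own tritiated radioligand. The test compound is given at 1 μM, and the result is reported as percent inhibition of radioligand binding. The radioligand-specific footnotes give n = 3.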

[4] = molecular target: T2, Adenosine receptor A2a (Homo sapiens, UniProt P29274); test: Displacement of [3H]MSX-2 from recombinant human A2A adenosine receptor expressed in CHO cell membranes measured after 30 mins in presence of adenosine deaminase by liquid scintillation counting method
T2 sequence (P29274 whole entry): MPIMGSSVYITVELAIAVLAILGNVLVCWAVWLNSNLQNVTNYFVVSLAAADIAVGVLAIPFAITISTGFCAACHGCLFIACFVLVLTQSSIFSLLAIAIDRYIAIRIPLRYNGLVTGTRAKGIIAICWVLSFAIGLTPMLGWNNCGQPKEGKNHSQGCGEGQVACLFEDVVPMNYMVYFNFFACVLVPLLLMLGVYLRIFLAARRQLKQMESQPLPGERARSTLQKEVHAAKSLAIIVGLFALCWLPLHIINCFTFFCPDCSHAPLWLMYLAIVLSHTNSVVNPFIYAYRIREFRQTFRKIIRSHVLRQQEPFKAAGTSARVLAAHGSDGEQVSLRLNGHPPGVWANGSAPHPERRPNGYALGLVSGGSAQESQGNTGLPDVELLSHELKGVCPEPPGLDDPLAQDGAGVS
Outline: (§2)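 Competition binding on membranes of cells recombinantly expressing the human receptor (CHO or HEK cells), with tritiated radioligand per subtype: [3H]PSB-603 for A2B, [3H]MSX-2 for A2A, [3H]CCPA for A1, [3H]PSB-11 for A3. Ki ± SEM from n = 3, some from extrapolated curves. Weak binders are reported as % inhibition of radioligand binding at 1 μM.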

[5] = molecular target: T2, Adenosine receptor A2a; test: Displacement of [3H]MSX-2 from recombinant human A2A adenosine receptor expressed in CHO cell membranes at 1 uM measured after 30 mins in presence of adenosine deaminase by liquid scintillation counting method relative to control; outline: as §1
[6] = molecular target: T3, Adenosine receptor A3 (Homo sapiens, UniProt P0DMS8); test: Displacement of [3H]PSB-11 from recombinant human A3 adenosine receptor expressed in CHO cell membranes measured after 45 mins in presence of adenosine deaminase by liquid scintillation counting method; outline: as §2
T3 sequence (P0DMS8 whole entry): T1 sequence (whole entry)

[7] = molecular target: T4, Adenosine receptor A1 (Homo sapiens, UniProt P30542); test: Displacement of [3H]CCPA from recombinant human A1 adenosine receptor expressed in CHO cell membranes measured after 90 mins in presence of adenosine deaminase by liquid scintillation counting method; outline: as §2
T4 sequence (P30542 whole entry): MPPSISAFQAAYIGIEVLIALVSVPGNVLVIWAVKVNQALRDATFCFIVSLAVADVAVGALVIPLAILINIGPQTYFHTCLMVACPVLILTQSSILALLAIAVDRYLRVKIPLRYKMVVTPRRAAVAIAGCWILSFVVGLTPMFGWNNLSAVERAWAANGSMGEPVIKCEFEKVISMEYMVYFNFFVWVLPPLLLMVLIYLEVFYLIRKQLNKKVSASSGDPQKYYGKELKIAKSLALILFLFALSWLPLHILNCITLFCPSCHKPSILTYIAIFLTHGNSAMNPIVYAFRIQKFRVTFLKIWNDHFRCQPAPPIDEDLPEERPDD

[8] = molecular target: T5, Adenosine receptor A2b (Homo sapiens, UniProt P29275); test: Displacement of [3H]PSB-603 from recombinant human A2B adenosine receptor expressed in CHO cell membranes measured after 75 mins in presence of adenosine deaminase by liquid scintillation counting method; outline: as §2
T5 sequence (P29275 whole entry): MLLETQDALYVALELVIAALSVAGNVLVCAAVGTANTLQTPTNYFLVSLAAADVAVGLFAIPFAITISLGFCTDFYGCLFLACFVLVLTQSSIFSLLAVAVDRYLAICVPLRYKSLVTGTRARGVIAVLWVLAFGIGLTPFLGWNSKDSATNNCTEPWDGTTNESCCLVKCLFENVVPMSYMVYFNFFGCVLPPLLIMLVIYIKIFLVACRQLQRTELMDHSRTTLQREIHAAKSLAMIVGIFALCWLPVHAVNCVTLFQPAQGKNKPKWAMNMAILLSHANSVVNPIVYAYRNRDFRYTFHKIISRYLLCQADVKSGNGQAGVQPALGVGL

[9] = organism: Homo sapiens; test: Selectivity index, ratio of Ki for displacement of [3H]PSB-11 from recombinant human A3 adenosine receptor expressed in CHO cell membranes to Ki for displacement of [3H]PSB-603 from recombinant human A2B adenosine receptor expressed in CHO cell membranes
[10] = molecular target: T6, Adenosine receptor A1 (Homo sapiens) (UniProt P30542); test: Displacement of [3H]CCPA from recombinant human A1 adenosine receptor expressed in CHO cell membranes at 1 uM measured after 90 mins in presence of adenosine deaminase by liquid scintillation counting method relative to control; outline: as §1
T6 sequence (whole entry): T4 sequence (P30542 whole entry)

SMILES | Ratio Ki [1] | Ratio Ki [2] | inhibition [3] [%] | Ki [4] [nM] | inhibition [5] [%] | Ki [6] [nM] | Ki [7] [nM] | Ki [8] [nM] | Ratio Ki [9] | inhibition [10] [%]
CCCn1c(=O)[nH]c2nc(-c3ccc(S(=O)(=O)N4CCN(c5ccc(OC)c(F)c5)CC4)cc3)[nH]c2c1=O | > 800 | > 800 | 21 | > 1000 | 30 | > 1000 | > 1000 | 1.24 | > 800 | 34
CCCn1c(=O)[nH]c2nc(-c3ccc(S(=O)(=O)N4CCN(c5ccc(C)cc5)CC4)cc3)[nH]c2c1=O | > 1420 | > 1420 | 25 | > 1000 | 34 | > 1000 | > 1000 | 0.706 | > 1420 | 12
CCCn1c(=O)[nH]c2nc(-c3ccc(S(=O)(=O)N4CCN(C(C)c5ccccc5)CC4)cc3)[nH]c2c1=O (stereo not drawn) | > 120 | > 120 | 0 | ≥ 1000 | 42 | > 1000 | ≥ 1000 | 8.34 | > 120 | 42
CCCn1c(=O)[nH]c2nc(-c3ccc(S(=O)(=O)N4CCN(c5ccc(I)cc5)CC4)cc3)[nH]c2c1=O | > 6290 | > 6290 | 36 | 2990 |  | > 1000 | > 1000 | 0.159 | > 6290 | 24
CCCn1c(=O)[nH]c2nc(-c3ccc(S(=O)(=O)N4CCN(Cc5ccc(Br)cc5)CC4)cc3)[nH]c2c1=O |  | 510 | 28 | 77.8 |  | > 1000 | > 1000 | 0.153 |  | 31
CCCn1c(=O)c2[nH]c(-c3ccc(S(=O)(=O)N4CCN(c5ccc(Cl)cc5)CC4)cc3)nc2n(CC)c1=O |  | 75 | 28 | 322 |  | > 1000 | > 1000 | 4.31 |  | 24
CCCn1c(=O)[nH]c2nc(-c3ccc(S(=O)(=O)N4CCN(c5ccc(O)c(Cl)c5)CC4)cc3)[nH]c2c1=O |  | > 30 | 41 | 93.8 |  | > 1000 | > 1000 | 3.55 |  | 37
CCCn1c(=O)[nH]c2nc(-c3ccc(S(=O)(=O)N4CCN(c5ccc(OC)c(Cl)c5)CC4)cc3)[nH]c2c1=O | > 2840 | > 2840 | 1 | > 1000 | 31 | > 1000 | > 1000 | 0.352 | > 2840 | 23
CCCn1c(=O)[nH]c2nc(-c3ccc(S(=O)(=O)N4CCN(Cc5ccc(C(=O)O)cc5)CC4)cc3)[nH]c2c1=O | 10 | 10 | -7 | 1160 |  | > 1000 | > 1000 | 96.7 | 10 | 12
CCCn1c(=O)[nH]c2nc(-c3ccc(S(=O)(=O)N4CCN(Cc5cc(F)cc(OC)c5)CC4)cc3)[nH]c2c1=O |  | 160 | 12 | 160 |  | > 1000 | > 1000 | 1.02 |  | 31
CCCn1c(=O)[nH]c2nc(-c3ccc(S(=O)(=O)N4CCN(c5ccccc5Cl)CC4)cc3)[nH]c2c1=O |  | 510 | 32 | 204 |  | > 1000 | > 1000 | 0.403 |  | 25
CCCn1c(=O)[nH]c2nc(-c3ccc(S(=O)(=O)N4CCN(c5ccccc5F)CC4)cc3)[nH]c2c1=O | > 310 | > 310 | 9 | > 1000 | 27 | > 1000 | > 1000 | 3.22 | > 310 | 13
CCCn1c(=O)[nH]c2nc(-c3ccc(S(=O)(=O)N4CCN(c5ccc(Cl)cc5F)CC4)cc3)[nH]c2c1=O | > 500 | > 500 | 14 | > 1000 | 6 | > 1000 | > 1000 | 1.91 | > 500 | 9
CCCn1c(=O)[nH]c2nc(-c3ccc(S(=O)(=O)N4CCN(c5ccc(OCCO)cc5)CC4)cc3)[nH]c2c1=O |  | 30 | 23 | 168 |  | > 1000 | > 1000 | 6.08 |  | 24
CCCn1c(=O)[nH]c2nc(-c3ccc(S(=O)(=O)N4CCN(c5ccccc5)C(C)C4)cc3)[nH]c2c1=O (stereo not drawn) |  | 40 | -2 | 293 |  | > 1000 | > 1000 | 7.15 |  | 15
CCCn1c(=O)[nH]c2nc(-c3ccc(S(=O)(=O)N4CCN(Cc5ccc(Br)c(F)c5)CC4)cc3)[nH]c2c1=O | 690 |  | 27 | 403 |  | > 1000 | 326 | 0.473 |  | 
CCCn1c(=O)[nH]c2nc(-c3ccc(S(=O)(=O)N4CCN(C(=O)c5ccccc5)CC4)cc3)[nH]c2c1=O |  | 30 | 26 | 143 |  | > 1000 | > 1000 | 5.69 |  | 15
CCCn1c(=O)[nH]c2nc(-c3ccc(S(=O)(=O)N4CCN(c5ccccc5Br)CC4)cc3)[nH]c2c1=O |  | 650 | 20 | 89.5 |  | > 1000 | > 1000 | 0.137 |  | 28
CCCn1c(=O)[nH]c2nc(-c3ccc(S(=O)(=O)N4CCN(Cc5ccc(F)c(OC)c5)CC4)cc3)[nH]c2c1=O |  | 220 | -5 | 135 |  | > 1000 | > 1000 | 0.629 |  | 25
CCCn1c(=O)[nH]c2nc(-c3ccc(S(=O)(=O)N4CCN(c5ccc(F)cc5)CC4)cc3)[nH]c2c1=O |  | 170 | 38 | 108 |  | > 1000 | > 1000 | 0.644 |  | 14
CCCn1c(=O)[nH]c2nc(-c3ccc(S(=O)(=O)N4CCN(c5cccc(Cl)c5)CC4)cc3)[nH]c2c1=O |  |  |  | 1000 | 42 | 53.5 | > 1000 | 0.342 | 160 | 21

Source: ChEMBL document CHEMBL4346653, “A2B Adenosine Receptor Antagonists with Picomolar Potency” (J Med Chem, 2019)
